Ecoli rRNA inh = inhibitors of bacterial rRNA selective over humanized ribosomes. E. coli WT GFP vs humanized-ribosome RFP mutants, fluorescence, 24 h; active compounds read low; DMSO median 0, no signal -100. GFP signal change (wild-type ribosome), % (concentration not given with the values). 1.6% of 350,000 active;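 active = significant combined selectivity score with lowered wild-type GFP, culture density cut under 30%, mutant RFP and density less affected; inactive = any of these conditions unmet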
AF4-AF9 inh = MLL-AF4/AF9 protein interaction inhibition; AlphaScreen, biotin-AF4 peptide binding to FLAG-AF9; inhibition, % at 10 µM; 0.47% of 350,000 active;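 active = every replicate reaching a set inhibition limit, whatever the replicate mean, cut at about 25% in these data; inconclusive = mean inhibition reaches that limit but some replicates miss it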;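 also: 0% = plate neutral control median and 100% = total signal loss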
Target sequence (P42568 whole entry, looked up): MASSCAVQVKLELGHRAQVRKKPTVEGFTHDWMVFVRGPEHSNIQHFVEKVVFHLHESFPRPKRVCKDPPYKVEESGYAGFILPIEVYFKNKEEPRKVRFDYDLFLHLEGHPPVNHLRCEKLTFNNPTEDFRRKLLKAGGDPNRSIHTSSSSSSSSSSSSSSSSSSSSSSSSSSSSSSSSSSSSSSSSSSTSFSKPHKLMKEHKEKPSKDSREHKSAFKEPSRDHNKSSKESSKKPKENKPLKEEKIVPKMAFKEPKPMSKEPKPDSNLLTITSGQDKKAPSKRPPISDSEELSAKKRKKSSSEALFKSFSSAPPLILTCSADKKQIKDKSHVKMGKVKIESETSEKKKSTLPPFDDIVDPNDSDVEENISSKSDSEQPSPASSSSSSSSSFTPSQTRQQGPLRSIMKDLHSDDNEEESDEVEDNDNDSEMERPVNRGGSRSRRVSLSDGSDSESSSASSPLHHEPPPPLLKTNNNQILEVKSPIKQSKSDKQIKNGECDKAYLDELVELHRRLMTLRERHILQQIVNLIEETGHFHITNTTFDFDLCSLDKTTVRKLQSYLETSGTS
Cneo AK release = causes C. neoformans cell lysis; lysis activity, % at 15 µM; 0.2% of 360,000 active; AID 651654; adenylate kinase release luminescence, 4 h; normalised: neutral wells 0, clomiphene wells 100;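 active = mean lysis activity across replicates of at least 80%, whatever share of replicates individually reach that level; inactive = mean lysis activity below 80%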
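Material: C. neoformans cells | Amount: Yeast cell density of 5 × 10^6 cells/mL | Medium: Fresh YPD growth medium | Dosing: Single dose | Times: Static 4 h at 37 °C with compound, 1 h detection | Detection: AK luminescence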
DENV2 CPE rescue = inhibitors of DENV2 cytopathic effect | 1.7% of 350,000 active | CPE inhibition, % at 9.99 µM | DENV2-infected cells, cytopathic effect rescue, plate reader; in the data active = CPE inhibition above about 20%, passing the limit was not always enough; inconclusive = no clear call, values can overlap the other calls; tested in BHK-21 cells;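 also: 0% = median of neutral control wells and 100% = median of positive control wells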
S100A4 inh HTS = inhibitors of human S100A4 binding to myosin IIA peptide; P26447; S100A4/TAMRA-MyoIIA peptide fluorescence polarization; inhibition, % at 10.7 µM; 0.14% of 360,000 active;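 active = mean inhibition of at least 70% across replicates, with every replicate also reaching that level; inconclusive = mean inhibition reaches 70% but some replicates fall short; inactive = mean inhibition below 70%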
Target sequence (P26447 whole entry, looked up): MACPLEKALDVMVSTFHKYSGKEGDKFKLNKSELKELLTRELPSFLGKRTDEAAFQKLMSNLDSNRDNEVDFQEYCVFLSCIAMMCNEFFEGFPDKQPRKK
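Material: S100A4 monomer (human). Medium: Calcium-containing HEPES buffer, pH 7.2. Probe or stimulus: labelled myosin peptide probe, 5 nM. Compound dosing: one concentration per compound. Timing: polarization read 5 min after assay mix addition, stable 5–60 min. Benchmarks: DMSO as neutral control, TFP as positive control.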
PfHsp90 yeast 2 = growth inhibition of yeast expressing Plasmodium Hsp90. S. cerevisiae expressing PfHsp90, BacTiter-Glo ATP, 48 h; yeast lacking PDR1 and PDR3 efflux regulators. inhibition, % at 9.4 µM. 0.32% of 310,000 active. AID 504621;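 active = every replicate shows inhibition above about 80%, whatever the replicate mean, limit read from the data; inconclusive = mean inhibition reaches the set limit but some replicate falls short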;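 also: 0% = DMSO neutral controls and 100% = 20 µM radicicol positive controls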
Active calls of the source: *; ! = a repeat was not active. This is a sample that favours compounds with a hit; in the whole collection about 3.2% have one here.

Screening Clc1ccccc1N=C1NN=C(c2cccs2)CS1 returned Ecoli rRNA inh -31.8*, AF4-AF9 inh 7.1, Cneo AK release -8.2, DENV2 CPE rescue 0.6 and S100A4 inh HTS -12.8.
Screening C[C@@H]1CN([C@@H](C)CO)C(=O)Cc2cc(NC(=O)c3ccncc3)ccc2O[C@@H]1CN(C)Cc1ccc(C(F)(F)F)cc1 returned Ecoli rRNA inh -6.5, AF4-AF9 inh -1.8, Cneo AK release 0.9, DENV2 CPE rescue 31.2* and S100A4 inh HTS 11.7.
Screening CCCN1CCC(=O)N([C@H](COc2ccccc2)CC(C)C)CC1 returned Ecoli rRNA inh 5.0, AF4-AF9 inh 0.6, Cneo AK release 0.2, DENV2 CPE rescue 0.5 and S100A4 inh HTS -0.7.
Screening O=C(N[C@H]1CC[C@@H](CCn2cc(-c3ccccn3)nn2)O[C@@H]1CO)c1ccccc1 returned Ecoli rRNA inh 0.0, AF4-AF9 inh -1.5, Cneo AK release -3.0, DENV2 CPE rescue -2.2 and S100A4 inh HTS 9.3.
For COc1ccc(-c2ccc(OC)c([C@H]3[C@H]4C=CC[C@@H](C)[C@@H]4C(=O)N3Cc3ccccc3)c2)cc1OC the results were Ecoli rRNA inh 7.3, AF4-AF9 inh 2.6, Cneo AK release 1.7, DENV2 CPE rescue 2.3, S100A4 inh HTS 0.3 and PfHsp90 yeast 2 20.2.
Screening COc1cc(C2c3cc4c(cc3OC(N3CCCCC3)C2C)OCO4)cc(OC)c1O (configuration not stated) returned Ecoli rRNA inh -0.1, AF4-AF9 inh -10.6, DENV2 CPE rescue 0.8, S100A4 inh HTS 0.0 and PfHsp90 yeast 2 -7.4.
Screening CN(C)C(=O)c1ccc(-c2ccc3c(c2)[C@H]2[C@H](CCN2C(=O)c2ccccn2)[C@H](CO)N3)cc1 returned Ecoli rRNA inh 5.4, Cneo AK release 4.7 and DENV2 CPE rescue 26.0*.
Cc1noc(C)c1NC(=O)Nc1ccc2c(c1)C(=O)N(C)[C@H]1CC[C@@H](CC(=O)NCc3ccc(Cl)cc3)O[C@@H]1CO2 was read as Ecoli rRNA inh 1.1, AF4-AF9 inh -0.2, Cneo AK release 0.4, DENV2 CPE rescue inconclusive and S100A4 inh HTS 3.4.
Cc1noc(C)c1NC(=O)N(C)C[C@H]1Oc2c(NC(=O)c3ccc(-c4nccs4)cc3)cccc2C(=O)N([C@@H](C)CO)C[C@H]1C was read as Ecoli rRNA inh 2.3, AF4-AF9 inh -2.4, Cneo AK release 63.7, DENV2 CPE rescue 24.3* and S100A4 inh HTS 26.1.
COc1ccc2c3c([nH]c2c1)[C@H](CO)N(C(=O)CN(C)C)CC31CN(Cc2ccccc2Cl)C1 was read as Ecoli rRNA inh -11.9, AF4-AF9 inh 31.8* and DENV2 CPE rescue 32.5*.
`O=C(C[C@H]1CC[C@@H]2[C@H](COC[C@@H](O)CN2Cc2cccc(C(F)(F)F)c2)O1)NCc1ccc(Cl)cc1` gave Ecoli rRNA inh -55.2, AF4-AF9 inh 4.6, Cneo AK release 109.8*, DENV2 CPE rescue 1.3 and S100A4 inh HTS 44.1.
`C[C@@H]1CCCCO[C@@H](CN(C)S(=O)(=O)c2ccc(Cl)cc2)[C@H](C)CN([C@@H](C)CO)C(=O)c2cc(NC(=O)Nc3ccc(C(F)(F)F)cc3)ccc2O1` gave Ecoli rRNA inh 5.8, Cneo AK release 1.7 and DENV2 CPE rescue 35.5*.
`CCC(=O)NC[C@H]1[C@@H](c2ccc(C3=CCCC3)cc2)[C@@H](CO)N1C(=O)CC` gave Ecoli rRNA inh -0.4, AF4-AF9 inh -2.5, DENV2 CPE rescue 31.3* and S100A4 inh HTS 0.7.
Screening Cc1cc(C)n(CC(O)COc2ccc(Cl)cc2Cl)n1 (configuration not stated) returned Ecoli rRNA inh -0.9, AF4-AF9 inh 3.0, Cneo AK release 4.3, DENV2 CPE rescue -3.5, S100A4 inh HTS 4.2 and PfHsp90 yeast 2 -27.1.
`O=C(CSc1nc2ccccc2s1)NCc1ccc2c(c1)OCO2` gave PfHsp90 yeast 2 -16.8.
`COCC(=O)N1[C@H](CO)[C@H](c2ccc(-c3cccc(OC)c3)cc2)C12CN(C(C)=O)C2` gave Ecoli rRNA inh -2.4, AF4-AF9 inh 0.2, DENV2 CPE rescue 8.2 and S100A4 inh HTS -12.9.
CN(C)/C=C/C(=O)c1ccc2noc(-c3ccc(F)cc3)c2c1 was read as Ecoli rRNA inh -0.9, AF4-AF9 inh -0.2, Cneo AK release -2.5, DENV2 CPE rescue 2.0, S100A4 inh HTS 8.2 and PfHsp90 yeast 2 59.4.
`Cc1ccc(-c2onc3ccc(C(=O)/C=C/N(C)C)cc23)cc1` gave Ecoli rRNA inh 9.7, AF4-AF9 inh 8.6, Cneo AK release 0.8, DENV2 CPE rescue -0.6, S100A4 inh HTS -9.8 and PfHsp90 yeast 2 119.3*.
`CCOc1ccc(C(=O)/C=C/c2cc(OC)c(OC)c(OC)c2)cc1` gave Ecoli rRNA inh -19.5*, AF4-AF9 inh 9.1, Cneo AK release -0.3, S100A4 inh HTS -5.1 and PfHsp90 yeast 2 -18.9.
O=C(NCc1ccc(F)cc1)[C@@H]1[C@@H](CO)[C@@H]2Cn3c(cccc3=O)[C@H]1N2C(=O)C1CC1 was read as Ecoli rRNA inh 3.0, AF4-AF9 inh -3.3, DENV2 CPE rescue -5.7 and S100A4 inh HTS 0.5.
Screening COc1ccc(C#Cc2ccc([C@H]3[C@@H](CO)N4CCCCN(C(=O)c5ccncc5)C[C@H]34)cc2)cc1 returned Ecoli rRNA inh 1.8, AF4-AF9 inh 3.8, Cneo AK release -5.5, DENV2 CPE rescue 47.0* and S100A4 inh HTS -2.3.
`O=C([C@H]1[C@H](CO)[C@H]2Cn3c(cccc3=O)[C@H]2N1C(=O)CC1CC1)N1CCCCC1` gave Ecoli rRNA inh 1.0, AF4-AF9 inh -1.4, Cneo AK release -1.7, DENV2 CPE rescue 0.1 and S100A4 inh HTS 2.4.
Screening C[C@@H]1CN([C@@H](C)CO)C(=O)c2cc(N(C)C)ccc2O[C@H]1CN(C)S(=O)(=O)c1ccccc1 returned Ecoli rRNA inh -5.9, AF4-AF9 inh 2.7, Cneo AK release 48.5, DENV2 CPE rescue 78.5* and S100A4 inh HTS -7.7.
Cc1cc(O)cc(=O)n1-c1cccc(F)c1 was read as Ecoli rRNA inh 8.7, DENV2 CPE rescue 1.2 and S100A4 inh HTS -2.7.
`CCCCOC(=O)/C=C/c1c(C)[nH]c(=O)[nH]c1=O` gave Ecoli rRNA inh -34.1*, AF4-AF9 inh 1.4, DENV2 CPE rescue 4.3, S100A4 inh HTS 2.9 and PfHsp90 yeast 2 7.8.
For O=C(C[C@@H]1CC[C@H](NC(=O)NC2CCCC2)[C@@H](CO)O1)NCc1ccc(F)cc1 the results were Ecoli rRNA inh 2.7, AF4-AF9 inh -1.4, Cneo AK release -0.1, DENV2 CPE rescue 10.0 and S100A4 inh HTS 6.2.
Screening Cc1ccc(OCc2ccc(-c3ccccc3)cc2)c([N+](=O)[O-])n1 returned Ecoli rRNA inh 2.3, AF4-AF9 inh -0.6, Cneo AK release 0.1, DENV2 CPE rescue 35.8*, S100A4 inh HTS 4.2 and PfHsp90 yeast 2 43.3.
